Assay results as given in ChEMBL document CHEMBL4689842, “EUbOPEN Chemogenomics Library wave 1” (2021).

Test system: HEK-293T
Assay: Multiplex assay against HEK293T;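 for Population Tubulin-Different-Phenotype (%): share of the cells with healthy nuclei that show this phenotype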
Format: toxicity, cell-based
Details: human
How it was run: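 Hoechst33342, BioTracker Green Microtubule Cytoskeleton Dye, MitoTracker Red and Annexin V Alexa Fluor 680 were added to live cells at seeding, and imaging on a CQ1 microscope at 37°C and 5% CO2 followed compound addition. Gating by CellPathfinder machine learning separated cells into Hoechst high-intensity objects or normal cells, then normal cells into healthy, pyknosed or fragmented nuclei, then pyknosed cells into mitotic or apoptotic. Per cents of healthy-nucleus cells are reported for the tubulin, mitochondrial-mass and membrane-permeability phenotypes.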

[1] = 12 h, 1 µM, compound concentration 1 uM, replicate 1
[2] = 12 h, 1 µM, compound concentration 1 uM, replicate 2
[3] = 12 h, 10 µM, compound concentration 10 uM, replicate 1
[4] = 12 h, 10 µM, compound concentration 10 uM, replicate 2
[5] = 24 h, 1 µM, compound concentration 1 uM, replicate 1
[6] = 24 h, 1 µM, compound concentration 1 uM, replicate 2
[7] = 24 h, 10 µM, compound concentration 10 uM, replicate 1
[8] = 24 h, 10 µM, compound concentration 10 uM, replicate 2
[9] = 48 h, 1 µM, compound concentration 1 uM, replicate 1
[10] = 48 h, 1 µM, compound concentration 1 uM, replicate 2
[11] = 48 h, 10 µM, compound concentration 10 uM, replicate 1
[12] = 48 h, 10 µM, compound concentration 10 uM, replicate 2

## CC(C)Oc1ccccc1C(=O)Nc1ccccc1C(=O)Nc1cccc(S(=O)(=O)C(F)(F)F)c1
[1]
  Population Apoptotic (%): 64%
  Population Fragmented Nuclei (%): 10%
  Population Healthy Nuclei (%): 41%
  Population Hoechst High Intensity Objects (%): 14%
  Population Membrane Permeable-Phenotype (%): 3%
  Population Mitochondria Different-Phenotype (%): 90%
  Population Mitotic Cells (%): 35%
  Population Normal (%): 85%
  Population Pyknosed Nuclei (%): 47%
  Population Tubulin-Different-Phenotype (%): 77%
  Total Cell Count: 237
[2]
  Population Apoptotic (%): 34%
  Population Fragmented Nuclei (%): 7%
  Population Healthy Nuclei (%): 37%
  Population Hoechst High Intensity Objects (%): 6%
  Population Membrane Permeable-Phenotype (%): 8%
  Population Mitochondria Different-Phenotype (%): 58%
  Population Mitotic Cells (%): 65%
  Population Normal (%): 93%
  Population Pyknosed Nuclei (%): 55%
  Population Tubulin-Different-Phenotype (%): 76%
  Total Cell Count: 214
[3]
  Population Fragmented Nuclei (%): 11%
  Population Healthy Nuclei (%): 31%
  Population Hoechst High Intensity Objects (%): 13%
  Population Membrane Permeable-Phenotype (%): 6%
  Population Mitochondria Different-Phenotype (%): 91%
  Population Mitotic Cells (%): 34%
  Population Normal (%): 87%
  Population Pyknosed Nuclei (%): 57%
  Population Tubulin-Different-Phenotype (%): 87%
  Total Cell Count: 300
[4]
  Population Apoptotic (%): 66%
  Population Fragmented Nuclei (%): 7%
  Population Healthy Nuclei (%): 21%
  Population Hoechst High Intensity Objects (%): 4%
  Population Membrane Permeable-Phenotype (%): 9%
  Population Mitochondria Different-Phenotype (%): 71%
  Population Mitotic Cells (%): 33%
  Population Normal (%): 95%
  Population Pyknosed Nuclei (%): 71%
  Population Tubulin-Different-Phenotype (%): 83%
  Total Cell Count: 206
[5]
  Population Apoptotic (%): 64%
  Population Fragmented Nuclei (%): 16%
  Population Healthy Nuclei (%): 44%
  Population Hoechst High Intensity Objects (%): 14%
  Population Membrane Permeable-Phenotype (%): 0%
  Population Mitochondria Different-Phenotype (%): 90%
  Population Mitotic Cells (%): 35%
  Population Normal (%): 85%
  Population Pyknosed Nuclei (%): 38%
  Population Tubulin-Different-Phenotype (%): 67%
  Total Cell Count: 263
[6]
  Population Apoptotic (%): 42%
  Population Fragmented Nuclei (%): 8%
  Population Healthy Nuclei (%): 50%
  Population Hoechst High Intensity Objects (%): 3%
  Population Membrane Permeable-Phenotype (%): 3%
  Population Mitochondria Different-Phenotype (%): 66%
  Population Mitotic Cells (%): 58%
  Population Normal (%): 96%
  Population Pyknosed Nuclei (%): 41%
  Population Tubulin-Different-Phenotype (%): 83%
  Total Cell Count: 253
[7]
  Population Apoptotic (%): 61%
  Population Fragmented Nuclei (%): 18%
  Population Healthy Nuclei (%): 31%
  Population Hoechst High Intensity Objects (%): 11%
  Population Membrane Permeable-Phenotype (%): 4%
  Population Mitochondria Different-Phenotype (%): 94%
  Population Mitotic Cells (%): 38%
  Population Normal (%): 88%
  Population Pyknosed Nuclei (%): 49%
  Population Tubulin-Different-Phenotype (%): 77%
  Total Cell Count: 332
[8]
  Population Apoptotic (%): 78%
  Population Fragmented Nuclei (%): 7%
  Population Healthy Nuclei (%): 25%
  Population Hoechst High Intensity Objects (%): 3%
  Population Membrane Permeable-Phenotype (%): 9%
  Population Mitochondria Different-Phenotype (%): 84%
  Population Mitotic Cells (%): 21%
  Population Normal (%): 96%
  Population Pyknosed Nuclei (%): 67%
  Population Tubulin-Different-Phenotype (%): 81%
  Total Cell Count: 217
[9]
  Population Apoptotic (%): 63%
  Population Fragmented Nuclei (%): 19%
  Population Healthy Nuclei (%): 43%
  Population Hoechst High Intensity Objects (%): 16%
  Population Membrane Permeable-Phenotype (%): 2%
  Population Mitochondria Different-Phenotype (%): 66%
  Population Mitotic Cells (%): 36%
  Population Normal (%): 83%
  Population Pyknosed Nuclei (%): 36%
  Population Tubulin-Different-Phenotype (%): 50%
  Total Cell Count: 286
[10]
  Population Apoptotic (%): 25%
  Population Fragmented Nuclei (%): 6%
  Population Healthy Nuclei (%): 73%
  Population Hoechst High Intensity Objects (%): 5%
  Population Membrane Permeable-Phenotype (%): 3%
  Population Mitochondria Different-Phenotype (%): 46%
  Population Mitotic Cells (%): 74%
  Population Normal (%): 94%
  Population Pyknosed Nuclei (%): 19%
  Population Tubulin-Different-Phenotype (%): 74%
  Total Cell Count: 393
[11]
  Population Apoptotic (%): 59%
  Population Fragmented Nuclei (%): 35%
  Population Healthy Nuclei (%): 30%
  Population Hoechst High Intensity Objects (%): 13%
  Population Membrane Permeable-Phenotype (%): 3%
  Population Mitochondria Different-Phenotype (%): 89%
  Population Mitotic Cells (%): 40%
  Population Normal (%): 86%
  Population Pyknosed Nuclei (%): 34%
  Population Tubulin-Different-Phenotype (%): 50%
  Total Cell Count: 401
[12]
  Population Apoptotic (%): 58%
  Population Fragmented Nuclei (%): 16%
  Population Healthy Nuclei (%): 26%
  Population Hoechst High Intensity Objects (%): 5%
  Population Membrane Permeable-Phenotype (%): 15%
  Population Mitochondria Different-Phenotype (%): 64%
  Population Mitotic Cells (%): 41%
  Population Normal (%): 94%
  Population Pyknosed Nuclei (%): 56%
  Population Tubulin-Different-Phenotype (%): 79%
  Total Cell Count: 251
